In ChEMBL document CHEMBL1759864, “Synthesis and proteasome inhibition of lithocholic acid derivatives” (Bioorg Med Chem Lett, 2011):
Calls of active or inactive are those of the source. No cut-off for these calls is given here. Where a SMILES comes first, the peptide text is derived from it.

Columns and labels:
[1] = Inhibition of chymotrypsin-like activity of 20S proteasome
[2] = Inhibition of trypsin-like activity of 20S proteasome
[3] = Inhibition of caspase-like activity of 20S proteasome
HeLa = assay: Inhibition of proteasome activity in human HeLa cells transfected with UbG76V-GFP assessed as accumulation of ubiquitinG76V-GFP at 7.5 uM after 24 hrs by fluorescence microscopy
In short: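 HeLa cells stably expressing Ub^G76V-GFP, grown in DMEM with 10% heat-inactivated FBS at 37 °C, humidified. Cells seeded at 10,000 per well and exposed to compound at 7.5 µM for 24 h. Proteasome block is read as intracellular Ub^G76V-GFP accumulation (green fluorescence), documented by fluorescence microscopy against untreated cells.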

Row | inhibition [1] | SMILES | IC50 [1] [µM] | other results
1 | – | C[C@H](CCC(=O)O)[C@H]1CC[C@H]2[C@@H]3CC[C@@H]4C[C@H](OC(=O)CCCCC(=O)O)CC[C@]4(C)[C@H]3CC[C@]12C | 3.5 | –
2 | – | C[C@H](CCC(=O)O)[C@H]1CC[C@H]2[C@@H]3CC[C@@H]4C[C@H](OC(=O)CCCC(=O)O)CC[C@]4(C)[C@H]3CC[C@]12C | 10.8 | –
3 | – | C[C@H](CCC(=O)O)[C@H]1CC[C@H]2[C@@H]3CC[C@@H]4C[C@H](OC(=O)Cc5cccc(CC(=O)O)c5)CC[C@]4(C)[C@H]3CC[C@]12C | 1.9 | IC50 [2]: 9.1 µM; IC50 [3]: 6.5 µM
4 | inactive | COC(=O)CC[C@@H](C)[C@H]1CC[C@H]2[C@@H]3CC[C@@H]4C[C@H](OC(=O)Cc5cccc(CC(=O)O)c5)CC[C@]4(C)[C@H]3CC[C@]12C | – | –
5 | – | C[C@H](CCC(=O)O)[C@H]1CC[C@H]2[C@@H]3CC[C@@H]4C[C@H](OC(=O)[C@@H]5CCCC[C@H]5C(=O)O)CC[C@]4(C)[C@H]3CC[C@]12C | 8.5 | –
6 | inactive | CCOC(=O)CC[C@@H](C)[C@H]1CC[C@H]2[C@@H]3CC[C@@H]4C[C@H](O)CC[C@]4(C)[C@H]3CC[C@]12C | – | –
7 | – | C[C@H](CCC(=O)O)[C@H]1CC[C@H]2[C@@H]3CC[C@@H]4C[C@H](OC(=O)CC5(CC(=O)O)CCCC5)CC[C@]4(C)[C@H]3CC[C@]12C | 2.2 | inhibition (HeLa): Active
8 | inactive | COC(=O)CC[C@@H](C)[C@H]1CC[C@H]2[C@@H]3CC[C@@H]4C[C@H](O)CC[C@]4(C)[C@H]3CC[C@]12C | – | –
9 | – | C[C@H](CCC(=O)O)[C@H]1CC[C@H]2[C@@H]3CC[C@@H]4C[C@H](OC(=O)Cc5ccc(CC(=O)O)cc5)CC[C@]4(C)[C@H]3CC[C@]12C | 3.8 | –
10 | – | C[C@H](CCC(=O)O)[C@H]1CC[C@H]2[C@@H]3CC[C@@H]4C[C@H](OC(=O)COCC(=O)O)CC[C@]4(C)[C@H]3CC[C@]12C | 6.9 | –
11 | inactive | C[C@H](CCC(=O)O)[C@H]1CC[C@H]2[C@@H]3CC[C@@H]4C[C@H](OC(=O)CCCCCC(=O)O)CC[C@]4(C)[C@H]3CC[C@]12C | – | –
12 | – | CC(C(=O)O)C(C)C(=O)O[C@@H]1CC[C@@]2(C)[C@H](CC[C@@H]3[C@@H]2CC[C@]2(C)[C@@H]([C@H](C)CCC(=O)O)CC[C@@H]32)C1 (some centres not stated) | 5.8 | –
13 | – | CSCC[C@@H](C=O)NC(=O)[C@H](CC(C)C)NC(=O)[C@H](CC(C)C)NC(C)=O (Ac-Leu-Leu-Met-aldehyde) | 5.2 | –
14 | – | C[C@H](CCC(=O)O)[C@H]1CC[C@H]2[C@@H]3CC[C@@H]4C[C@H](OC(=O)CCC(=O)O)CC[C@]4(C)[C@H]3CC[C@]12C | 10.3 | –
15 | – | C[C@H](CCC(=O)O)[C@H]1CC[C@H]2[C@@H]3CC[C@@H]4C[C@H](O)CC[C@]4(C)[C@H]3CC[C@]12C [LITHOCHOLIC ACID] | 18.1 | –
16 | inactive | CCOC(=O)CC[C@@H](C)[C@H]1CC[C@H]2[C@@H]3CC[C@@H]4C[C@H](OC(=O)CCCCCC(=O)O)CC[C@]4(C)[C@H]3CC[C@]12C | – | –
17 | – | CC(CC(=O)O[C@@H]1CC[C@@]2(C)[C@H](CC[C@@H]3[C@@H]2CC[C@]2(C)[C@@H]([C@H](C)CCC(=O)O)CC[C@@H]32)C1)C(=O)O (some centres not stated) | 11.5 | –
18 | – | C[C@H](CCC(=O)O)[C@H]1CC[C@H]2[C@@H]3CC[C@@H]4C[C@H](OC(=O)c5ccccc5C(=O)O)CC[C@]4(C)[C@H]3CC[C@]12C | 8.6 | –

Row | SMILES | inhibition [1] | IC50 [1] [µM] | other results
19 | COC(=O)CC[C@@H](C)[C@H]1CC[C@H]2[C@@H]3CC[C@@H]4C[C@H](OC(=O)CCCCCC(=O)O)CC[C@]4(C)[C@H]3CC[C@]12C | inactive | – | –
